Series [1] deals with Homo sapiens. The experiment in a line: AUC (0 to infinity) in cancer patient assessed as total radioactivity at 2 mg, iv administered as bolus infusion for 2 to 5 mins by LC-MS/MS analysis/liquid scintillation counting. In kind it is ADME, organism-based, Plasma. Also noted: dose 2 mg, time infinity, route intravenous. The conditions noted are these: in vivo. In outline:
(§1)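 Six patients with advanced solid tumours got one ~2 mg (~80 µCi) 14C-eribulin IV bolus over 2-5 min. Venous blood was drawn into lithium heparin pre-dose, at end of infusion and 5 min-168 h after, then spun 2,000 g, 4 °C, 15 min. Plasma was counted in duplicate by LSC with quench correction. Non-compartmental analysis; dose-normalised values use actual administered dose.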

Series [2] in a line: Drug excretion in cancer patient feces at 80 uCi, iv administered as bolus infusion for 2 to 5 mins after 168 hrs by liquid scintillation counting. The format is ADME, organism-based. The conditions noted are these: human, in vivo. The method in brief:
(§2)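 Patients had one ~2 mg (~80 µCi) 14C-eribulin IV bolus over 2-5 min. Urine was pooled over 6 h periods to 48 h, then every 24 h. All faeces were collected and homogenised. Collection ran to day 8, or longer until daily recovery was <1% of administered activity (faeces up to 312 h). Faeces were solubilised and decolourised, then LSC counted with quench correction, as percentage of administered activity.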

Series [3] deals with Homo sapiens. The experiment in a line: Dose-normalized AUC (0 to infinity) in cancer patient plasma assessed as total radioactivity at 2 mg, iv administered as bolus infusion for 2 to 5 mins by LC-MS/MS analysis/liquid scintillation counting. The conditions noted are these: in vivo. The format is ADME, organism-based. The method in brief:
as §1

A short description of series [4]: Drug excretion in cancer patient urine at 80 uCi, iv administered as bolus infusion for 2 to 5 mins after 168 hrs by liquid scintillation counting. The settings on record: human, in vivo. In kind it is ADME, organism-based. The method in brief:
as §2

Series [5] deals with Homo sapiens. The experiment in a line: Cmax in cancer patient plasma assessed as total radioactivity at 2 mg, iv administered as bolus infusion for 2 to 5 mins by LC-MS/MS analysis/liquid scintillation counting. In kind it is ADME, organism-based. The conditions noted are these: in vivo. Also noted: dose 2 mg, route intravenous. The method in brief:
as §1

Series [6] in a line: Drug excretion in cancer patient feces at 80 uCi, iv administered as bolus infusion for 2 to 5 mins after 312 hrs by liquid scintillation counting. In kind it is ADME, organism-based. The conditions noted are these: human, in vivo. The method in brief:
as §2

Series [7] has as its system Homo sapiens. The experiment in a line: Dose-normalized Cmax in cancer patient plasma assessed as total radioactivity at 2 mg, iv administered as bolus infusion for 2 to 5 mins by LC-MS/MS analysis/liquid scintillation counting. In kind it is ADME, organism-based. The settings on record: in vivo. In outline:
as §1

Series [8] relates to Homo sapiens. The experiment in a line: Toxicity against cancer patient assessed as severe adverse event at 80 uCi, iv administered as bolus infusion for 2 to 5 mins. The settings on record: in vivo. The format is organism-based.
A short description of series [9]: Drug excretion in cancer patient urine at 80 uCi, iv administered as bolus infusion for 2 to 5 mins after 312 hrs by liquid scintillation counting. The conditions noted are these: human, in vivo. In kind it is ADME, organism-based. The method in brief: as §2
For series [10], the system named is Homo sapiens. Nature of the series: Dose-normalized AUC (0 to t) in cancer patient plasma assessed as total radioactivity at 2 mg, iv administered as bolus infusion for 2 to 5 mins by LC-MS/MS analysis/liquid scintillation counting. In kind it is ADME, organism-based. The conditions noted are these: in vivo. The method in brief: as §1
In series [11] the test system is Homo sapiens. The experiment in a line: AUC (0 to t) in cancer patient assessed as total radioactivity at 2 mg, iv administered as bolus infusion for 2 to 5 mins by LC-MS/MS analysis/liquid scintillation counting. The settings on record: in vivo. In kind it is ADME, organism-based, Plasma. In outline:
as §1

The test system of series [12] is Homo sapiens. The experiment in a line: Toxicity against cancer patient assessed as mortality at 80 uCi, iv administered as bolus infusion for 2 to 5 mins. The format is organism-based. The settings on record: in vivo.
The subject of series [13] is Homo sapiens. The experiment in a line: Terminal half life in cancer patient assessed as total radioactivity at 2 mg, iv administered as bolus infusion for 2 to 5 mins by LC-MS/MS analysis/liquid scintillation counting. The format is ADME, organism-based. The settings on record: in vivo. In outline:
as §1

The nature of series [14]: Drug excretion in patient urine assessed as unchanged compound level at 0.25 to 1.4 mg/m2 administered 1 hr, iv infusion after 72 hrs. In kind it is ADME, organism-based. The settings on record: human, read-out: Drug excretion.
The test system of series [15] is Homo sapiens. Nature of the series: Apparent volume of distribution in the terminal phase in cancer patient at 2 mg, iv administered as bolus infusion for 2 to 5 mins by LC-MS/MS analysis. In kind it is ADME, organism-based. The settings on record: in vivo. In outline:
(§3)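 Six patients with advanced solid tumours received a single ~2 mg (~80 µCi) 14C-eribulin IV bolus over 2-5 min. Plasma was sampled from pre-dose to 168 h after end of infusion, using lithium-heparin tubes centrifuged at 4 °C. Eribulin was quantified by validated LC-MS/MS (m/z 730→712) and corrected ×2.03 for total eribulin. CL, CLr and Vz came from non-compartmental analysis. Values are mean ± SD, n=6.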

Series [16] relates to Homo sapiens. The experiment in a line: Dose-normalized AUC (0 to t) in cancer patient plasma at 2 mg, iv administered as bolus infusion for 2 to 5 mins by LC-MS/MS analysis/liquid scintillation counting. In kind it is ADME, organism-based. The conditions noted are these: in vivo. The method in brief:
(§4)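 Single ~2 mg (~80 µCi) 14C-eribulin IV bolus over 2-5 min in 6 cancer patients; actual doses were 1.75-3.01 mg. Plasma eribulin was measured by LC-MS/MS and total radioactivity by liquid scintillation counting with quench correction. Cmax, AUC0-t and AUC0-∞ came from non-compartmental analysis and were divided by the actual dose. TRA AUC0-∞ used n=5.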

Series [17] in a line: Renal clearance in cancer patient at 2 mg, iv administered as bolus infusion for 2 to 5 mins by LC-MS/MS analysis. In kind it is ADME, organism-based, Kidney. The conditions noted are these: human, in vivo. In outline:
as §3

The nature of series [18]: Terminal half life in breast cancer patient. The format is ADME, organism-based. The settings on record: human, in vivo; read-out: beta t1/2 (converted).
Series [19] can be described thus: Clearance in cancer patient at 2 mg, iv administered as bolus infusion for 2 to 5 mins by LC-MS/MS analysis. In kind it is ADME, organism-based. The conditions noted are these: human, in vivo. In outline:
as §3

Series [20] deals with Homo sapiens. The experiment in a line: Dose-normalized AUC (0 to infinity) in cancer patient plasma at 2 mg, iv administered as bolus infusion for 2 to 5 mins by LC-MS/MS analysis/liquid scintillation counting. The format is ADME, organism-based. The settings on record: in vivo. In outline: as §4
The nature of series [21]: Drug excretion in patient urine assessed as unchanged compound at 0.25 to 4 mg/m2 administered 1 hr, iv infusion every 21 days after 72 hrs. The format is ADME, organism-based. The conditions noted are these: human, read-out: Drug excretion.
In series [22] the test system is Homo sapiens. The experiment in a line: Dose-normalized Cmax in cancer patient plasma at 2 mg, iv administered as bolus infusion for 2 to 5 mins by LC-MS/MS analysis/liquid scintillation counting. In kind it is ADME, organism-based. The settings on record: in vivo. The method in brief: as §4
Series [23] deals with Homo sapiens. The experiment in a line: Drug excretion in cancer patient treated with [14C]eribulin acetate at 2 mg, iv administered as bolus infusion for 2 to 5 mins after 168 hrs by LC-MS/MS analysis. In kind it is ADME, organism-based. The settings on record: in vivo. In outline:
(§5)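 Patients got a ~2 mg (~80 µCi) 14C-eribulin IV bolus over 2-5 min. Urine was collected in 6 h periods to 48 h, then in 24 h periods. All faeces were collected and homogenised until daily recovery was <1% of dose; four patients continued to 312 h. Unchanged eribulin was measured by LC-MS/MS (faeces 0.1–25 µg/g) and total radioactivity by LSC. Results are % of the administered dose, mean ± SD.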

Series [24] has as its system Homo sapiens. The experiment in a line: Drug excretion in cancer patient treated with [14C]eribulin acetate at 2 mg, iv administered as bolus infusion for 2 to 5 mins after 312 hrs by LC-MS/MS analysis. In kind it is ADME, organism-based. The conditions noted are these: in vivo. The method in brief:
as §5

One may read the clearance as a measure of how efficiently the substance is removed, as volume per time.

For the molecule `C=C1C[C@@H]2CC[C@@]34C[C@H]5O[C@H]6[C@@H](O3)[C@H]3O[C@H](CC[C@@H]3O[C@H]6[C@H]5O4)CC(=O)C[C@@H]3[C@@H](OC)[C@@H](C[C@H](O)CN)O[C@H]3C[C@H]3O[C@@H](CC[C@@H]1O2)C[C@@H](C)C3=C.CC(=O)O`, in [1], the AUC stood at 753 ng.Eq.hr/ml. The Drug excretion in [2] was determined as 77.6%; in series [4], 8.9%; in series [6], 81.5%; in [9] it was 8.9%. Also, in series [3], the AUC/dose came out at 357 ngequiv.hr/ml/mg. Also, in [5], the Cmax is 449 ng.Eq/ml. In addition, the Cmax/dose in series [7] worked out at 224 ngequiv/ml/mg. In addition, the Activity entry in series [8] and in series [12] was “Non-toxic” each time. Moreover, the AUCt/dose in series [10] is 269 ngequiv.hr/ml/mg. For the same molecule, the AUCt in series [11] is listed as 568 ng.Eq.hr/ml. In series [13], the “beta t1/2” value was 42.3 h.
As for `C=C1C[C@@H]2CC[C@@]34C[C@H]5O[C@H]6[C@@H](O3)[C@H]3O[C@H](CC[C@@H]3O[C@H]6[C@H]5O4)CC(=O)C[C@@H]3[C@@H](OC)[C@@H](C[C@H](O)CN)O[C@H]3C[C@H]3O[C@@H](CC[C@@H]1O2)C[C@@H](C)C3=C.CS(=O)(=O)O` [ERIBULIN MESYLATE], the dose excreted at 72 h was determined as 5% in [14] and 7% in series [21]. Moreover, in series [15], the Vz/F is 247 L. In [16], this molecule registered an AUCt/dose of 301 ng·h/mL/mg. In [17], the CL renal is 5 mL/min. Moreover, the half-life in series [18] is 36 h. Further, the clearance in [19] was 65.5 mL/min. Further, the AUC/dose in series [20] amounted to 328 ng·h/mL/mg. Moreover, the Cmax/dose in series [22] was 222 ng/mL/mg. The figures for the Drug excretion in series [23] and in series [24] were 68% and 68.6%, respectively.

The record behind these values is ChEMBL document CHEMBL3526070, “Mass balance study of [¹⁴C]eribulin in patients with advanced solid tumors” (Drug Metab Dispos, 2012).
